ChEMBL document CHEMBL2146387, “Synthesis and biological evaluation of a new vitamin D2 analogue” (Bioorg Med Chem Lett, 2012)

Experiments:
Mus musculus [1] = test: Toxicity in mouse assessed as mortality at 5 ug/kg, ip qd for 4 days; format: organism-based; details: in vivo, 0.005 mg/kg, 96 h
How it was run: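 Mice, groups of 5, given daily intraperitoneal injection at 5 µg/kg body weight for 4 days, isopropanol vehicle group alongside. Blood collected before dosing and at 24, 48, 72 and 96 h for plasma calcium (arsenazo III absorbance). Health condition recorded daily; deaths noted. Experiment repeated two times.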

HCT-116 = test: Cytotoxicity against human HCT116 assessed as decrease in cell count after 120 hrs; format: functional, cell-based; details: HCT-116, 120 h
[2] = Cytotoxicity against human HN12 assessed as decrease in cell count after 120 hrs; format: functional; details: HN12, 120 h
Mus musculus [3] = test: Toxicity in mouse assessed as increase in haematocrit at 5 ug/kg, ip qd for 4 days after 72 hrs of last postdose; format: organism-based; details: in vivo, 0.005 mg/kg
How it was run: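 Mice (n = 5/group) received a daily intraperitoneal injection at 5 µg/kg body weight for 4 days, with isopropanol as vehicle. Blood was drawn before dosing and at 24, 48, 72 and 96 h, and haematocrit was recorded from these samples.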

Mus musculus [4] = test: Toxicity in mouse assessed as increase in plasma calcium level at 5 ug/kg, ip qd for 4 days measured after 24 to 96 hrs postdose; format: organism-based; details: in vivo, 0.005 mg/kg
How it was run: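 Mice (n = 5/group) were dosed ip daily at 5 µg/kg body weight for 4 days, with isopropanol as vehicle. Plasma calcium was read by arsenazo III metallochromic absorbance before injection (0 h, basal) and at 24, 48, 72 and 96 h. Data are means ± SD of five animals, and the experiment was run twice.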

[5] = AUC (0 to 24 hrs) in mouse at 5 ug/kg; format: ADME, organism-based; design: dose 5 ug/kg, time < 24 hr; details: plasma, 0.005 mg/kg
[6] = Cmax in mouse at 5 ug/kg; format: ADME, organism-based; design: dose 5 ug/kg; details: in vivo, 0.005 mg/kg

| SMILES | Activity (Mus musculus [1]) | IC50 (HCT-116) | IC50 [2] | Activity (Mus musculus [3]) | Activity (Mus musculus [4]) | AUC(0-t) at 24 h [5] | Cmax [6] |
| --- | --- | --- | --- | --- | --- | --- | --- |
| C=C1/C(=C\C=C2/CCC[C@]3(C)[C@@H]([C@H](C)/C=C\[C@H](C)C(O)(CC)CC)CC[C@@H]23)C[C@@H](O)C[C@@H]1O | Toxic | 0.76 nM | 5.05 nM | Toxic | Toxic |  |  |
| C=C1/C(=C\C=C2/CCC[C@]3(C)[C@@H]([C@H](C)CCCC(C)(C)O)CC[C@@H]23)C[C@@H](O)C[C@@H]1O [CALCITRIOL] | Toxic |  |  | Toxic | Toxic | > 40 ng·h/mL | > 10 ng/mL |
